T cell modulator: T cell immune modulators affecting CD8 T cell-vesicle binding. 2C CD8+ T cell-vesicle binding, flow cytometry; stronger effect = lower value. response (vesicle binding), % at 7 µM. 0.068% of 330,000 active. AID 2052;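 active means response, share of CD8 T cells binding vesicles, and their 90th percentile fluorescence all below set limits, cut at about 80% in these data, passing the limit was not always enough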;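 further: values below 100% mean blocked vesicle binding to the CD8+ T cells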
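Benchmarks: naked versus QL9-loaded vesicles / Assay system: purified 2C TCR transgenic mouse naive CD8+ T cells / Technique: high-throughput flow cytometry with anti-B7-1 and anti-CD8 staining / Timing: Cell–vesicle co-incubation 1.5 h at 37 °C, staining 20 min on ice / Read-out: percent CD8+ FL2 mean versus row control / Probe or stimulus: QL9-loaded Drosophila micro-vesicles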
ALR H2O2 inh: human ALR oxidase inhibition via reduced H2O2 | AID 485317 | P55789 | inhibition, % (concentration not given with the values) | 3.8% of 290,000 active | purified ALR, DTT oxidation, H2O2 HRP-luminol luminescence;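 active means mean replicate inhibition above about 79%, with every replicate also reaching it, limit read from the data; inconclusive means only one of the two criteria met; inactive means mean below limit and not every replicate reaching it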
Target sequence (P55789 whole entry, looked up): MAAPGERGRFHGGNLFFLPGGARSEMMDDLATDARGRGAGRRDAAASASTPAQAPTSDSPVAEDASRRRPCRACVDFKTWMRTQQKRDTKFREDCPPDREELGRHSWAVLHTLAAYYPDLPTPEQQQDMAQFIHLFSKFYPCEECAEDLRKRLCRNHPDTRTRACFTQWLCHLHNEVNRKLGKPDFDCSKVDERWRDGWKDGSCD
Glyco luc inh: blocks N-linked glycosylation in D54 reporter cells. D54 ERlucT glycosylation luciferase reporter, 24 h; percent of 100 nM tunicamycin response. reporter increase, % at 12.5 µM. 0.23% of 360,000 active. AID 588692;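 active means mean luciferase reporter signal, scaled so untreated is 0 and the glycosylation-blocking control 100, at or above a set limit in every replicate; inconclusive means mean reaches the limit but not every replicate does; inactive means mean below the limit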;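 further: luciferase carries N-glycosylation sites so blocking glycosylation raises the light; 0% = median of neutral control wells and 100% = median of 100 nM tunicamycin wells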
* marks the source's active call; other numbers are inactive results; i = inactive; u = inconclusive; x = no result shown. This is one part of a sample in which hits are shown more often than they occur.

SMILES | T cell modulator | ALR H2O2 inh | Glyco luc inh
O=C(Nc1nc(-c2ccccc2)cs1)c1ccccc1NS(=O)(=O)c1ccc(F)cc1 | 189 | 96* | -5
Cc1ccc(CCNC(=O)c2cc(C)nn2-c2ccccc2)cc1 | 455 | x | 0
CN1CCN(c2ccc(Nc3ccnc4cc(Cl)ccc34)cc2)CC1 | 229 | 92* | 6
COc1ccc(/C(C)=N\NC(=O)c2ccc3c(c2)OCO3)cc1OC | 345 | -5 | x
COc1cc(/C=N/NC(=O)C2CCN(CC(O)COCc3ccccc3)CC2)ccc1O (stereo not given) | 330 | 99* | 0
O=C(NCC1CCCO1)C(=O)NCC(c1ccco1)N1CCN(c2ccc(F)cc2)CC1 (stereo not given) | 175 | 59 | -2
O=C(Nc1nc2c(s1)COc1ccccc1-2)c1cccs1 | 262 | 96* | 10
C#CC1(O)CCC2C3CCC4=Cc5oncc5CC4(C)C3CCC21C (stereo not given) | x | x | -6
N#Cc1c(-c2ccccc2)nc(SCC(=O)N(c2ccccc2)c2ccccc2)[nH]c1=O | 453 | 98* | -1
O=C(O)CCCC(=O)N1CCN(c2nc(-c3ccccc3)c3ccccc3n2)CC1 | 183 | 77* | 4
NC(=O)CC(NC(=O)c1ccccc1)c1ccc(N2CCCCCCC2)c([N+](=O)[O-])c1 (stereo not given) | 722 | -4 | 1
CCCn1c(=O)[nH]c(=O)c2c(C(=O)OCC)cc(-c3cccs3)nc21 | 376 | -23 | 3
Fc1ccc(-n2c(CN3CCCCC3)n[nH]c2=S)cc1 | 212 | 87* | 2
O=C(c1cccs1)N1CCN=C1SCc1ccccc1F | 339 | -13 | -4
CN(CC(=O)Nc1cccc(F)c1)CC(=O)N1CCc2ccccc21 | 274 | -3 | 2
NS(=O)(=O)c1ccc(CNS(=O)(=O)c2cccc3nonc23)cc1 | 521 | -20 | -1
O=C(NC1CCN(Cc2ccc(Cl)cc2Cl)CC1)c1ccccc1 | 209 | x | -4
O=C(O)c1ccc(/C=C2\SC(=S)N(NC(=O)c3ccccc3)C2=O)cc1 | 81 | 19 | 0
CCC(=O)/C=C1/Sc2ccc(OC)cc2N1CCO | 168 | 67 | 1
OCCNc1nc(NCc2ccccc2)c2ccccc2n1 | 201 | x | -1
S=c1[nH]nc(Nc2cccc3ccccc23)s1 | 211 | 97* | 3
O=C(COC(=O)c1cncc(Br)c1)NCC12CC3CC(CC(C3)C1)C2 | x | x | 1
Cc1nc(N)nc(N/N=C/c2c(F)cccc2Cl)n1 | 177 | x | 2
CC(NC(=O)c1ccc(N(C)C)cc1)C(c1cccs1)N1CCN(C)CC1 (stereo not given) | 302 | 78* | -4
Cc1cc(Br)ccc1NC(=O)CN(C)C(=O)C1CCN(c2ncnc3sc(C)c(C)c23)CC1 | x | x | -6
SMILES | T cell modulator | ALR H2O2 inh | Glyco luc inh
COc1ccc(C2CC(c3ccccc3)=NN2C(=O)COC(=O)c2nc3nccc(C)n3n2)cc1 (stereo not given) | 572 | -5 | -1
CCOCCSc1n[nH]c(=O)n1CCc1ccccc1 | 71 | 12 | 1
C=CCn1c(SCC(=O)Nc2ccccc2F)nnc1C(C)NC(=O)c1ccccc1F (stereo not given) | 624 | 1 | 1
CCOc1cc(CNn2cnnc2)cc(Cl)c1OCC(=O)NC(C)(C)C | i | 1 | 2
CC(C)(C)c1cc(CN(CCO)CCO)c(O)c(C(C)(C)C)c1 | 226 | x | 2
COc1ccc(C(=O)CSc2cc(C)nc3nc(C)nn23)cc1OC | 316 | 98* | 6
COc1cccc(C2c3[nH]c4ccccc4c3C[C@H]3C(=O)N(CCCOC(C)C)CC(=O)N23)c1 (stereo not given in full) | 355 | -19 | 1
Cc1ccc(NC(=O)c2nc(S(=O)(=O)Cc3ccccc3)ncc2Cl)cc1 | 408 | 1 | -2
COc1ccccc1OCCNC(=O)C1CC(=O)N(c2ccc3c(c2)OCCO3)C1 (stereo not given) | i | 1 | 2
CC(C(=O)Nc1sccc1C(N)=O)N1C(=O)C2CC=CCC2C1=O (stereo not given) | 341 | 97* | 2
CN1CCN(C(=O)c2ccc3c(Cl)c4c(nc3c2)CCCC4)CC1 | 234 | -1 | 1
CCOc1ccc(NC(=O)CN(C)C(=O)c2ccccc2CCc2ccccc2)cc1OCC | 330 | -26 | 1
CCCN1C(=O)c2ccc(C(=O)Nc3cc(C)ccc3O)cc2C1=O | 761 | -2 | 0
CCOC(=O)/C(C)=N/Nc1nc(-c2ccc(NC(C)=O)cc2)cs1 | 181 | 99* | 0
CCOc1ccc(NC(=O)CCC(=O)NNC(=O)c2ccc(Br)o2)cc1 | 417 | -7 | 2
COc1ccc(OC)c(C(c2nnnn2C2CCCC2)N2CCN(c3ccccc3)CC2)c1 (stereo not given) | 266 | 24 | -5
O=C(Nc1ccc(C(=O)N2CCC(N3CCOCC3)CC2)cc1)c1ccc(Br)o1 | 478 | 4 | 2
COc1ccc(C(=O)N2CCCC(Nc3ccc(C)c(C)c3)C2)cc1F (stereo not given) | 488 | 95* | 1
C=C1CC(COc2ccc3c(C)c(Cl)c(=O)oc3c2)(c2ccccc2)OC1=O (stereo not given) | x | x | -14

High-throughput results deposited in PubChem by several laboratories.
